Molecules are shown by their SMILES. Inconclusive results are not listed. Calls of active or inactive are those of the source.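 The calls were made as follows: active = fitted curve reaches caspase activation of 10% of the positive control signal in every replicate test; inconclusive = tests disagree, or a test had a flat mid-level or poor fit; inactive = every replicate test called inactive.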

The test system of the first assay is MEF Flag-A1-IRES-BIM, caspase-Glo luminescence, 3 h. The assay can be described thus: apoptosis induction in A1/BIM co-expressing fibroblasts – cell-based, Flag-A1-IRES-BIM MEF, luminescence, dry powder, set 3, orthogonal assay for A1 inhibitor project, dose response (AID 504409).
Conditions: not given
The method, boiled down: (§1)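 System: mouse embryonic fibroblasts primed with alternate Flag-A1-IRES-BIM construct. Medium: RPMI-1640, 10% heat-inactivated FBS. Doses: 100 nL pinned compound per well. Timing: 3 h exposure (37 °C, 5% CO2), 1 h room-temperature detection. Detection: CaspaseGlo luminescence. Read-out basis: caspase activation level from luminescent signal.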
With `COCCn1c(=O)c([N+](=O)[O-])c(Cl)c2ccccc21`, the AC10 was 1.46 µM.
Same read-out and setting: then `Cn1c(=O)c([N+](=O)[O-])c(Cl)c2ccccc21`, with 1.84 µM; and `CC1(C)CCC(c2ccc(Cl)cc2)=C(CN2CCN(c3ccc(C(=O)NS(=O)(=O)c4ccc(N[C@H](CCN5CCOCC5)CSc5ccccc5)c(S(=O)(=O)C(F)(F)F)c4)cc3)CC2)C1`, with 0.689 µM.
On to `O=c1[nH]c2ccccc2c(Cl)c1[N+](=O)[O-]`, for which the AC10 was 3.38 µM.
For the compound `Cc1ccc(S(=O)(=O)c2c([N+](=O)[O-])c(=O)n(C)c3ccccc23)cc1`, the AC10 was 4.11 µM.
Still for that read-out and setting: then `CCn1c(=O)c([N+](=O)[O-])c(Cl)c2ccccc21`, with 1.49 µM; and `Cn1c(=O)c([N+](=O)[O-])c(S(C)(=O)=O)c2ccccc21`, with 3.06 µM; and `Cn1c(=O)c([N+](=O)[O-])c(Sc2ccccn2)c2ccccc21`, with 3 µM.
On the same count and under the same terms, the figure for `COCCn1c(=O)c([N+](=O)[O-])c(Sc2ccc(C)cc2)c2ccccc21` is 15.5 µM.

Tested on in another assay: not listed separately
The assay is described as above. As to conditions: MEF Flag-A1-IRES-BIM, caspase-Glo luminescence, 3 h; at 35 µM (top of the series). The method, boiled down:
as §1
On to `Cc1ccc(Sc2c(Sc3ccc(C)cc3)c3ccccc3n(C)c2=O)cc1`, for which the caspase activation was -0.308% (inactive).
The same measure, in the same setting: the figure for `COc1ccc(CCNc2nc(N3CCOCC3)nc(N3CCOCC3)n2)cc1OC` is 0.077% (inactive); for `O=c1[nH]c2ccccc2c(O)c1[N+](=O)[O-]` it is 0.941% (inactive).
For `CCn1c(=O)c(Sc2ccc(C)cc2)c(Sc2ccc(C)cc2)c2ccccc21`, the caspase activation was 2.86% (inactive).
As to `COc1ccc(N2CCN(c3nc(NCCc4ccc(OC)c(OC)c4)nc(N4CCOCC4)n3)CC2)cc1`, the caspase activation is 0.186% (inactive).
Take `COCCn1c(=O)c(Sc2ccc(C)cc2)c(Sc2ccc(C)cc2)c2ccccc21`: the caspase activation was -0.209% (inactive).
Consider `Cc1ccc(Sc2c(Sc3ccc(C)cc3)c3ccccc3n(Cc3ccccc3)c2=O)cc1`, for which the caspase activation was -0.908% (inactive).
For the compound `COc1c([N+](=O)[O-])c(=O)n(C)c2ccccc12`, the caspase activation is 1.51% (inactive).
On the same count and under the same terms, the figure for `Cn1c(=O)c(Sc2ccccn2)c(Sc2ccccn2)c2ccccc21` is 1.87% (inactive); for `COc1nc2ccccc2c(Sc2ccc(C)cc2)c1[N+](=O)[O-]` it is 2.16% (inactive); for `CCn1c(=O)c([N+](=O)[O-])c(Sc2ccc(C)cc2)c2ccccc21` it is 1.63% (inactive).
As to `C/C(=N\Nc1nc(N2CCCCC2)nc(N2CCCCC2)n1)c1ccc(F)cc1`, the caspase activation is 0.551% (inactive).
On the same count and under the same terms, then `COc1ccc(CCNc2nc(N3CCCC3)nc(N3CCCC3)n2)cc1OC`, with -0.336% (inactive); and `O=C(COc1ccc(Cl)cc1Cl)NNc1nc(N2CCOCC2)nc(N2CCOCC2)n1`, with -1.06% (inactive).
